Measured values published in ChEMBL document CHEMBL1142242, “Indanylacetic acid derivatives carrying 4-thiazolyl-phenoxy tail groups, a new class of potent PPAR alpha/gamma/delta pan agonists: synthesis, structure-activity relationship, and in vivo efficacy” (J Med Chem, 2007).
Converted amounts (≈) assume the structure as drawn. The source made the active and inactive calls. The rule behind the calls is not given here.

Columns and labels:
Cytochrome P450 1A2 = Cytochrome P450 1A2 (Homo sapiens, UniProt P05177); assay: Inhibition of CYP1A2; assay type: ADME
Method in brief: (§1)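 Enzyme assays per CYP isoform (1A2, 2C8, 2D6, 3A4), with turnover of an appropriate fluorescent substrate as read-out; IC₅₀ reported.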

[1] = molecular target: Peroxisome proliferator-activated receptor delta (Mus musculus, UniProt P35396); assay: Agonist activity at mouse PPAR delta
Sequence of Peroxisome proliferator-activated receptor delta (Mus musculus, UniProt P35396) (P35396 whole entry): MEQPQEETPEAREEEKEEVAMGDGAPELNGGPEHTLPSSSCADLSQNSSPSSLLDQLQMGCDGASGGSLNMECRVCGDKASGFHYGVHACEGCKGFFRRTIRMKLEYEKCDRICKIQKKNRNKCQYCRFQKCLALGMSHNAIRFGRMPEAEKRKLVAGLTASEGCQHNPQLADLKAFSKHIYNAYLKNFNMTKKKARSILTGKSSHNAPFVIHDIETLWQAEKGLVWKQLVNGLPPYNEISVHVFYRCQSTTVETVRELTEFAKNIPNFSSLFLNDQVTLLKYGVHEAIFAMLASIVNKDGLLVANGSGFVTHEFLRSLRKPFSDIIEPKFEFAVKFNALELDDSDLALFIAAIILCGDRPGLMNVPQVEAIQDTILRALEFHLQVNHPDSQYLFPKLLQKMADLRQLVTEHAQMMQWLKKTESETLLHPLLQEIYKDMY

[2] = Aqueous solubility at pH 6.8; assay type: physicochemical
[3] = Cmax in mouse at 10 mg/kg, po; assay type: ADME, organism-based; parameters: dose 10 mg/kg, route oral; settings: in vivo
Method in brief: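 Mice dosed orally in 0.5% methylcellulose vehicle; plasma Cmax reported.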

[4] = molecular target: T1, Peroxisome proliferator-activated receptor delta (Homo sapiens, UniProt Q03181); assay: Agonist activity at human PPAR delta expressed in CV1 cells by GAL4 transactivation assay
T1 sequence (Q03181 whole entry): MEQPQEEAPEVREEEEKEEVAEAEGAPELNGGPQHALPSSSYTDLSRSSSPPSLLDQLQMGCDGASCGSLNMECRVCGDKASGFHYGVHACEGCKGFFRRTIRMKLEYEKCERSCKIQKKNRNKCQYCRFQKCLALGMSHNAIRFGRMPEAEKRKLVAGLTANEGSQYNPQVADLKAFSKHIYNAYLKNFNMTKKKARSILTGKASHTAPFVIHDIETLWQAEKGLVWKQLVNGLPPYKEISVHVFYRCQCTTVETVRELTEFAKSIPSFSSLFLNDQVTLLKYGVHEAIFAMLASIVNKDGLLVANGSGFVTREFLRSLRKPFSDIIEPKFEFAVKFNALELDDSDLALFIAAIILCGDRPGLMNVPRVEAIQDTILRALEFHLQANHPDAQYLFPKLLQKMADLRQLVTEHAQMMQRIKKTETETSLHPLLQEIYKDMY

Cytochrome P450 2C8 = Cytochrome P450 2C8 (Homo sapiens, UniProt P10632); assay: Inhibition of CYP2C8; assay type: ADME; method in brief: as §1
Sequence of Cytochrome P450 2C8 (P10632 whole entry): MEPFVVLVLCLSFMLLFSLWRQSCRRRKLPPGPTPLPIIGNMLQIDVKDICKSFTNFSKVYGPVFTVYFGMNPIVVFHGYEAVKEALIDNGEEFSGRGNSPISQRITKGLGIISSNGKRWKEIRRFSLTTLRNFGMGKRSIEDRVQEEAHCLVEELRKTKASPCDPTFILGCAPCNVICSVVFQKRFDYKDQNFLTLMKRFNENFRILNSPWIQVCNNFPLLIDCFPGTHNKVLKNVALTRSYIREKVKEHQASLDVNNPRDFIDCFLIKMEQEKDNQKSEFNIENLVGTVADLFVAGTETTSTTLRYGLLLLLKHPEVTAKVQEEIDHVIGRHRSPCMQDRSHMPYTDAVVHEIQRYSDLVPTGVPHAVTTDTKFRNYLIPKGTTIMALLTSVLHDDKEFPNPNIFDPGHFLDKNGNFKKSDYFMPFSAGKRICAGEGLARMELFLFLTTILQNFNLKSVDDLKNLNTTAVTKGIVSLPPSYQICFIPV

Cytochrome P450 2C9 = Cytochrome P450 2C9 (Homo sapiens, UniProt P11712); assay: Inhibition of CYP2C9; assay type: ADME
Sequence of Cytochrome P450 2C9 (P11712 whole entry): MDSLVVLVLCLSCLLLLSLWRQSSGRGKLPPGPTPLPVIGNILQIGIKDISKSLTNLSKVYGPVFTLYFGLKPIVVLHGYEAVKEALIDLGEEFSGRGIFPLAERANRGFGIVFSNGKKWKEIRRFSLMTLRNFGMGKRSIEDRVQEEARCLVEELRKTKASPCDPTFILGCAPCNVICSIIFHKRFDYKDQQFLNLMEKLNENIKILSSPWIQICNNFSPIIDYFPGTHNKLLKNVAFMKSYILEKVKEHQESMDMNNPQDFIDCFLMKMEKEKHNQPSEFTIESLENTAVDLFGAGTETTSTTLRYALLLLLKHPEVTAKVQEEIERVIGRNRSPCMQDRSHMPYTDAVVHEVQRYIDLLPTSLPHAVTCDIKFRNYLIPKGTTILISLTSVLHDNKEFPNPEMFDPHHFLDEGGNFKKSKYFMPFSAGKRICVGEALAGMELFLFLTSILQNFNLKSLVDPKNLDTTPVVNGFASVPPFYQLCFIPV

Cytochrome P450 2D6 = Cytochrome P450 2D6 (Homo sapiens, UniProt P10635); assay: Inhibition of CYP2D6; assay type: ADME; method in brief: as §1
Sequence of Cytochrome P450 2D6 (P10635 whole entry): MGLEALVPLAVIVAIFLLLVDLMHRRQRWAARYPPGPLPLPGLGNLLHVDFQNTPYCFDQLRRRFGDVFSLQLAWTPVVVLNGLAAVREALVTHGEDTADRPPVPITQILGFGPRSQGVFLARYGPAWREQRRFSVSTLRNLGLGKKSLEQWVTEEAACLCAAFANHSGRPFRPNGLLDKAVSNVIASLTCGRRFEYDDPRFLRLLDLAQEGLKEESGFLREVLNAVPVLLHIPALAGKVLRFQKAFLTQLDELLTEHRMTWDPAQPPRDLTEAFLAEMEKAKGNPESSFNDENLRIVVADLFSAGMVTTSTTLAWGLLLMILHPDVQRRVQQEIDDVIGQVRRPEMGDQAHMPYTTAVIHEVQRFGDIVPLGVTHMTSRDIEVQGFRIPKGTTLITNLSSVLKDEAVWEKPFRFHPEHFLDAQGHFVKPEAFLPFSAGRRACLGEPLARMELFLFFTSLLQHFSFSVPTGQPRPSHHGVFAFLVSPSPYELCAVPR

Cytochrome P450 3A4 = Cytochrome P450 3A4 (Homo sapiens, UniProt P08684); assay: Inhibition of CYP3A4; assay type: ADME; method in brief: as §1
Sequence of Cytochrome P450 3A4 (P08684 whole entry): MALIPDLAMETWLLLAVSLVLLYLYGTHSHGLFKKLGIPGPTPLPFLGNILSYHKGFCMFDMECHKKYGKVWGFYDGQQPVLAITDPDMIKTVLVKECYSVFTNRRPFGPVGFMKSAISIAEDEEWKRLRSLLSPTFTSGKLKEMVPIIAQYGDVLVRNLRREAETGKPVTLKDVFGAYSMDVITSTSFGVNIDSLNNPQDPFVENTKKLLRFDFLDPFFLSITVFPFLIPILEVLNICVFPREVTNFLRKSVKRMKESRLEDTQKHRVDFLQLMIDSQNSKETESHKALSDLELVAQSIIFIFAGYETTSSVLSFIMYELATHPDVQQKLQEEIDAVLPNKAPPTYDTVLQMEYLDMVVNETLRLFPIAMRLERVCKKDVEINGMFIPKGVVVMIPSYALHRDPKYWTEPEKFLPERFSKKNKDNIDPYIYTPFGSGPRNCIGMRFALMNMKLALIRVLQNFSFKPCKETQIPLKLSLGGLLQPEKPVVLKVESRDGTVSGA

Androgen receptor = Androgen receptor (Homo sapiens, UniProt P10275); assay: Displacement of [3H]dihydrotestosterone from human recombinant androgen receptor expressed in SF9 baculovirus cells
Sequence of Androgen receptor (P10275 whole entry): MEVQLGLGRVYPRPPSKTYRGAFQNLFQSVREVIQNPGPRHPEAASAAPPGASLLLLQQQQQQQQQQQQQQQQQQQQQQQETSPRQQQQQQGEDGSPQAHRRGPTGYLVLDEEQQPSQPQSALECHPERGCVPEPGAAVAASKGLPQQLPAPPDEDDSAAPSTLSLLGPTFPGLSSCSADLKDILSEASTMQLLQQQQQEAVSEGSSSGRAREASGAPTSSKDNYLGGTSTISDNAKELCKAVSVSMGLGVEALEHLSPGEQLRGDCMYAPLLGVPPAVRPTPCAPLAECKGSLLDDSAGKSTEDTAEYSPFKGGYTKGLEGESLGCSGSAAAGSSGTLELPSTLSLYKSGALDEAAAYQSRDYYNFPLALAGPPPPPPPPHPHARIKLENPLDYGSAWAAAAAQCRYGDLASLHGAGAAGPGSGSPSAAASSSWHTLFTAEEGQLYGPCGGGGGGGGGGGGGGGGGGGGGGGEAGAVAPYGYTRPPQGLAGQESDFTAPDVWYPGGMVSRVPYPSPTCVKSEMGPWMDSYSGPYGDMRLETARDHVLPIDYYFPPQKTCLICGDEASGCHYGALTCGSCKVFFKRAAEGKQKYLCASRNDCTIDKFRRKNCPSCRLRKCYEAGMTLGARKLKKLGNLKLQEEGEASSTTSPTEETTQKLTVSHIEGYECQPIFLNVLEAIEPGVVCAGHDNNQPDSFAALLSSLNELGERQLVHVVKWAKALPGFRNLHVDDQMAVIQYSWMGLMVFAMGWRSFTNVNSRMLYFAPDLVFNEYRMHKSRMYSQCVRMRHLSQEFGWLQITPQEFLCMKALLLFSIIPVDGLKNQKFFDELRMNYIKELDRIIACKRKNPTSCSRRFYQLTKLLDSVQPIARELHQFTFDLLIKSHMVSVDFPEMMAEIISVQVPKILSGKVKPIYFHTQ

Estrogen receptor = Estrogen receptor (Mus musculus, UniProt O08537+P19785); assay: Displacement of [3H]O-estradiol from ER in Swiss mouse uteri; assay type: protein assay
Glucocorticoid receptor = Glucocorticoid receptor (Homo sapiens, UniProt P04150); assay: Displacement of [H]dexamethaxone from glucocorticoid receptor in HUH cells; assay type: cell-based
Sequence of Glucocorticoid receptor (P04150 whole entry): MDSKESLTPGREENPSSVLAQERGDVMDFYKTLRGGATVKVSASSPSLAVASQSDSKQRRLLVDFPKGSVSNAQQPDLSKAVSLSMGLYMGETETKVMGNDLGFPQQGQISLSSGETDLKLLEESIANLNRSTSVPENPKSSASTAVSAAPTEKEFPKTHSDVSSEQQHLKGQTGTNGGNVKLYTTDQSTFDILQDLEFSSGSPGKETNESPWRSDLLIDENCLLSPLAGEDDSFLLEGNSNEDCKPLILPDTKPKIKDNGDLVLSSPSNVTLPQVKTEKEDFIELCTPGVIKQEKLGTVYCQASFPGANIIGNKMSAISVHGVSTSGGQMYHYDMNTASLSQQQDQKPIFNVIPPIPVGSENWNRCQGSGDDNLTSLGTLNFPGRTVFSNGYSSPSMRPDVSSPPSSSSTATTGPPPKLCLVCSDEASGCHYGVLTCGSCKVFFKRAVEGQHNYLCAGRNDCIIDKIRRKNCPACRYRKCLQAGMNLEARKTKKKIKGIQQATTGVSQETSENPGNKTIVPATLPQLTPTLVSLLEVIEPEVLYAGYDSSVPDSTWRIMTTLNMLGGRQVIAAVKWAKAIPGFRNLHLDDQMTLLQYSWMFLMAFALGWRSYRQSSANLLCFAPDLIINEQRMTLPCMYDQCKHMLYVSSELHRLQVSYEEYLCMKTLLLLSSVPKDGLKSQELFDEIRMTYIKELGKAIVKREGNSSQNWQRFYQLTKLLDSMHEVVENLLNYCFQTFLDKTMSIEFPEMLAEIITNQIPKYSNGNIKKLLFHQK

Progesterone receptor = Progesterone receptor (Homo sapiens, UniProt P06401); assay: Displacement of [3H]progesterone from progesterone receptor in T47D cells; assay type: cell-based
Sequence of Progesterone receptor (P06401 whole entry): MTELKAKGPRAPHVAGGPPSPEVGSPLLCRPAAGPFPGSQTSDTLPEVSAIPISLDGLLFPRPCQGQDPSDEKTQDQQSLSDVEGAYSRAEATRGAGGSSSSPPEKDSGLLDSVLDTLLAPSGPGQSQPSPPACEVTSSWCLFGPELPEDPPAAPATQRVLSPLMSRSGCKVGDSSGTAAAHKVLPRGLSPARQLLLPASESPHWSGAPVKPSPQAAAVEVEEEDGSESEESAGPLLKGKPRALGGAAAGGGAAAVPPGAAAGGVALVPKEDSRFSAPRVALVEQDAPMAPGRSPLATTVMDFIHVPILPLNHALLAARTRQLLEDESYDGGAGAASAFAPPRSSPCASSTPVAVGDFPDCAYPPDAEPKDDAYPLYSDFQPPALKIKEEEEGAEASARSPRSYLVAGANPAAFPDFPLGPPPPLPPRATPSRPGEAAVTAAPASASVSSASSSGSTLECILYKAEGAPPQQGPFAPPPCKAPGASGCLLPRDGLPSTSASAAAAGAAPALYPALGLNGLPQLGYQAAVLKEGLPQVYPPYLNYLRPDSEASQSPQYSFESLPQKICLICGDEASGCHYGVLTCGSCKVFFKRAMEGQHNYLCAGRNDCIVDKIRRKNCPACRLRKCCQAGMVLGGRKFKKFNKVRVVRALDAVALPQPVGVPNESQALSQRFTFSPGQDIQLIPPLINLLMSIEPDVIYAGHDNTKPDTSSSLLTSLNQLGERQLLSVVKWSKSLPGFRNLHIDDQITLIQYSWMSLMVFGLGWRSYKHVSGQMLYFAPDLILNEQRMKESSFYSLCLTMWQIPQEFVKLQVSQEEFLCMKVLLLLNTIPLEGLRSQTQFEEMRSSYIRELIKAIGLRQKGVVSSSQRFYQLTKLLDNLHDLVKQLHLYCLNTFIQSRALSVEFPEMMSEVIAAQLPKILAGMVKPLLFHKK
Method in brief: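 Cytosol from T47D cells incubated overnight at 4 °C with ³H-progesterone at 10 nM final, with or without compound. DMSO defined total binding and 1 µM unlabelled progesterone defined nonspecific binding. Bound and free ligand were separated on a spin plate, and the flow-through was counted by scintillation.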

[5] = molecular target: T2, Peroxisome proliferator-activated receptor alpha (Homo sapiens) (UniProt Q07869); assay: (§2) Agonist activity at human PPAR alpha expressed in CV1 cells by GAL4 transactivation assay; assay type: functional, cell-based; settings: CV-1
T2 sequence (whole entry): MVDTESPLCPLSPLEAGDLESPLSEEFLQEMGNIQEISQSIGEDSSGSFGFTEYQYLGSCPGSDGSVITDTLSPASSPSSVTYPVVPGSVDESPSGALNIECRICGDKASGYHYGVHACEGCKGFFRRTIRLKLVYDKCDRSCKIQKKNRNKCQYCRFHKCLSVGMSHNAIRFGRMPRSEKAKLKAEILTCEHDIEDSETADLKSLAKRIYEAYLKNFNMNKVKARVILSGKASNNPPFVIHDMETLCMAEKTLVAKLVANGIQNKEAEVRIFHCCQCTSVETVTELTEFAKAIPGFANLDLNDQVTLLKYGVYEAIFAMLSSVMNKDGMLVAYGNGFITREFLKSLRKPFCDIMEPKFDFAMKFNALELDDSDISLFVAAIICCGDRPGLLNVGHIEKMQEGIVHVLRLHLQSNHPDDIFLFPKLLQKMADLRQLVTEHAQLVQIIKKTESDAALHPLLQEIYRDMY
Method in brief: (§3)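 CV-1 cells plated, grown overnight at 37 °C in 5% CO₂, then transfected with GAL4-fused human PPARα ligand binding domain, pFR-LUC and pRL-SV40 reporter DNAs by lipofection. After a further overnight incubation, cells were exposed to compound or vehicle overnight. Activity was read as dual-luciferase reporter signal.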

[6] = molecular target: T3, Peroxisome proliferator-activated receptor alpha (Homo sapiens, UniProt Q07869); assay: as §2; assay type: functional, cell-based, CV-1; method in brief: as §3
T3 sequence (Q07869 whole entry): T2 sequence (whole entry)

[7] = molecular target: T3, Peroxisome proliferator-activated receptor alpha; assay: Agonist activity at human PPAR alpha by FRET assay; assay type: functional
Method in brief: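 Human PPARα ligand binding domain (GST-tagged) association with biotin-labeled co-activator CBP; Eu-labeled anti-GST antibody and streptavidin-APC; incubated 2 h at rt in buffer with or without compound; fluorescence read at 615 or 655 nm emission, 340 nm excitation.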

[8] = molecular target: T1, Peroxisome proliferator-activated receptor delta; assay: Agonist activity at human PPAR delta by FRET assay; assay type: functional
[9] = molecular target: T4, Peroxisome proliferator-activated receptor alpha (Mus musculus) (UniProt P23204); assay: (§4) Agonist activity at mouse PPAR alpha; assay type: functional
T4 sequence (whole entry): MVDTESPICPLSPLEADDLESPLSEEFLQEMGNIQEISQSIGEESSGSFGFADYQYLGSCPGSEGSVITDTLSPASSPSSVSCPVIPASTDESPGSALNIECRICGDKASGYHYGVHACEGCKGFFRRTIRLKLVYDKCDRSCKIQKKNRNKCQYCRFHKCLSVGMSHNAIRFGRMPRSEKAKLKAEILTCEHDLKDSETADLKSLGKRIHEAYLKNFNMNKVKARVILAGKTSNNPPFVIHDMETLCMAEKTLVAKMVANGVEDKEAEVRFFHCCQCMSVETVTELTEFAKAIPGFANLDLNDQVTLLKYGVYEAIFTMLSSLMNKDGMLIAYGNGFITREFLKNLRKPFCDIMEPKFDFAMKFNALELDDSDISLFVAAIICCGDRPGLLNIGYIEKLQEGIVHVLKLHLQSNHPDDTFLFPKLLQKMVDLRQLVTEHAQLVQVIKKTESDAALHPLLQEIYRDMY

[10] = molecular target: Peroxisome proliferator-activated receptor alpha (Mus musculus, UniProt P23204); assay: as §4; assay type: functional
Mus musculus [11] = assay: Reduction of plasma triglyceride level in male human apoA1 transgenic mouse at 10 mg/kg; assay type: functional, organism-based; parameters: dose 10 mg/kg
Method in brief: (§5)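 hApoA1 transgenic mice, 6 weeks old at purchase, grouped by equal baseline plasma triglyceride; oral dosing once daily for 7 days in 0.5% methylcellulose in water; bled ~24 h after last dose; plasma triglyceride and HDLc by autoanalyzer; mean ± SEM, 6-8 mice.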

Mus musculus [12] = assay: Increase of plasma HDLc level in male human apoA1 transgenic mouse at 10 mg/kg; assay type: functional, organism-based; parameters: dose 10 mg/kg; method in brief: as §5
Mus musculus [13] = assay: Increase of plasma HDLc level in female human apoA1 transgenic mouse at 10 mg/kg; assay type: functional, organism-based; parameters: dose 10 mg/kg; method in brief: as §5
Rattus norvegicus [14] = assay: Reduction of FFA level in ZDF rat at 1 mg/kg, po after 21 days; assay type: functional, organism-based; parameters: dose 1 mg/kg
Method in brief: (§6)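 Male ZDF rats, on chow 4-8 weeks to confirm hyperglycemia, grouped by equal baseline blood glucose; oral dosing once daily for 21 days in 0.5% methylcellulose in water; bled ~24 h after last dose; plasma FFA measured.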

Rattus norvegicus [15] = assay: Reduction of FFA level in ZDF rat at 3 mg/kg, po after 21 days; assay type: functional, organism-based; parameters: dose 3 mg/kg; method in brief: as §6
Syrian golden hamster [16] = assay: Reduction of VLDL level in fat fed hyperlipidemic Golden Syrian hamster at 10 mg/kg, po after 14 days; assay type: functional, organism-based; parameters: dose 10 mg/kg; settings: Mesocricetus auratus
Method in brief: (§7)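 Male Syrian Golden hamsters (≤7 weeks, 120-150 g) on high fat diet plus 10% fructose drinking water; bled day 10, then dosed orally once daily by weight for 14 days; necropsy day 24; EDTA plasma lipoproteins resolved by FPLC; mean ± SEM, 10 hamsters.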

Syrian golden hamster [17] = assay: Reduction of LDL level in fat fed hyperlipidemic Golden Syrian hamster at 10 mg/kg, po after 14 days; assay type: functional, organism-based; parameters: dose 10 mg/kg; settings: Mesocricetus auratus; method in brief: as §7
Syrian golden hamster [18] = assay: Increase of HDL/LDL ratio in fat fed hyperlipidemic Golden Syrian hamster at 10 mg/kg, po after 14 days; assay type: functional, organism-based; parameters: dose 10 mg/kg; settings: Mesocricetus auratus; method in brief: as §7
Mus musculus [19] = assay: Reduction of blood glucose level in orally dosed db/db mouse at 1 mg/kg after 8 days; assay type: functional, organism-based; parameters: dose 1 mg/kg
Method in brief: (§8)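 Female db/db mice, on chow 3-4 weeks to confirm hyperglycemia, grouped by equal baseline blood glucose; oral dosing once daily in 0.5% methylcellulose in water; blood glucose by analyzer ~24 h after last dose; percent change vs vehicle = ((Tf/Ti)/(Vf/Vi) − 1) × 100.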

Mus musculus [20] = assay: Reduction of blood glucose level in orally dosed db/db mouse at 3 mg/kg after 8 days; assay type: functional, organism-based; parameters: dose 3 mg/kg; method in brief: as §8
Mus musculus [21] = assay: Reduction of blood glucose level in orally dosed db/db mouse at 10 mg/kg after 8 days; assay type: functional, organism-based; parameters: dose 10 mg/kg; method in brief: as §8
[22] = system: PPAR alpha (Mesocricetus auratus); assay: Agonist activity at Syrian Golden hamster PPAR alpha
Syrian golden hamster [23] = assay: Reduction of VLDL level in fat fed hyperlipidemic Golden Syrian hamster at 100 mg/kg, po after 14 days; assay type: functional, organism-based; parameters: dose 100 mg/kg; settings: Mesocricetus auratus; method in brief: as §7
Syrian golden hamster [24] = assay: Reduction of LDL level in fat fed hyperlipidemic Golden Syrian hamster at 100 mg/kg, po after 14 days; assay type: functional, organism-based; parameters: dose 100 mg/kg; settings: Mesocricetus auratus; method in brief: as §7
Syrian golden hamster [25] = assay: Increase of HDL/LDL ratio in fat fed hyperlipidemic Golden Syrian hamster at 100 mg/kg, po after 14 days; assay type: functional, organism-based; parameters: dose 100 mg/kg; settings: Mesocricetus auratus; method in brief: as §7

O=C(O)C[C@@H]1CCc2cc(OCCCOc3ccc(-c4nc5c(s4)CCCC5)cc3)ccc21
IC50 (Cytochrome P450 1A2): > 10 µM | EC50 [1]: 0.084 µM | solubility [2]: 31 µM (≈ 14.4 µg/mL) | Cmax [3]: 20 µM | EC50 [4]: 0.04 µM | IC50 (Cytochrome P450 2C8): > 10 µM | IC50 (Cytochrome P450 2C9): > 10 µM | IC50 (Cytochrome P450 2D6): > 10 µM | IC50 (Cytochrome P450 3A4): > 10 µM | EC50 (Androgen receptor): > 10 µM | EC50 (Estrogen receptor): > 10 µM | EC50 (Glucocorticoid receptor): > 10 µM | EC50 (Progesterone receptor): > 10 µM | Activity [5]: 100% | EC50 [6]: 0.152 µM | EC50 [7]: 0.391 µM | EC50 [8]: 0.0022 µM | Activity [9]: 28% | EC50 [10]: > 10 µM

CCCc1cc(C2=NC3OCCCC3S2)ccc1OCCCOc1ccc2c(c1)CC[C@H]2CC(=O)O (some centres not stated)
Activity (Mus musculus [11]): Dose-dependent effect | Activity (Mus musculus [12]): Dose-dependent effect | Activity (Mus musculus [13]): Active | Activity (Rattus norvegicus [14]): Active | Activity (Rattus norvegicus [15]): Active | Activity (Syrian golden hamster [16]): Active | Activity (Syrian golden hamster [17]): Active | Activity (Syrian golden hamster [18]): Active | Activity (Mus musculus [19]): Dose-dependent effect | Activity (Mus musculus [20]): Dose-dependent effect | Activity (Mus musculus [21]): Dose-dependent effect | EC50 (Estrogen receptor): > 10 µM | Activity [5]: 88% | Activity [9]: 25% | Activity [22]: 100%

CC(C)OC(=O)C(C)(C)Oc1ccc(C(=O)c2ccc(Cl)cc2)cc1
Activity (Syrian golden hamster [23]): Active | Activity (Syrian golden hamster [24]): Active | Activity (Syrian golden hamster [25]): Active
